Measured values reported in the EternaBench riboswitch data.

Tested on: MS2 coat protein
Test: apparent Kd, MS2 coat protein; higher = weaker binding; RNA-MaP array; FMN 200 µM where present
Outline: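 Two titrations, one without ligand and one with constant ligand, were run with SNAP-549-labelled MS2 coat protein from 0.7 or 1.5 nM, doubling to 3 µM. The targets were designs transcribed by stalled E. coli RNA polymerase on Illumina sequencing-chip clusters, in 100 mM Tris-HCl pH 7.5, 80 mM KCl, 4 mM MgCl2, BSA, DTT, yeast tRNA and Tween-20. The apparent Kd is the median of filtered per-cluster binding-curve fits, with green signal normalised to red-channel RNA signal and control-cluster median Fmax.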

[1] = designed as: OFF switch for flavin mononucleotide, no ligand
[2] = ligand present: flavin mononucleotide, designed as: OFF switch for flavin mononucleotide
[3] = designed as: ON switch for flavin mononucleotide, no ligand
[4] = ligand present: flavin mononucleotide, designed as: ON switch for flavin mononucleotide

## GCCGGAGCAGGAUAUUCAAUAUCACACAUGAGGAUCACCCAUGUCCAGCGAAAGCUGGAGGGAGAAGGGCUCUGGC
[1]
  apparent Kd: 70.8 nM
[2]
  apparent Kd: 20.3 nM

## AAAAGAUAAGCAGGAUAUCGAACAACUCAUGGGCUAUGCCAUCCGCACAUGAGGAUCACCCAUGUCGAGAAGGGCUAAGAGUAG
[1]
  apparent Kd: 9.82 nM
[2]
  apparent Kd: 25.8 nM

## AUUGUAGUUGUGAGGAUAUCGUUGAUUUUUUGAAACGAGAAGGCACAUGAGGAUCACCCAUGUAAGUUGUAGGU
[1]
  apparent Kd: 80.6 nM
[2]
  apparent Kd: 315 nM

## GCCAUCGCAUGAGGAUAUGCUCCCGUUUCGGGAGCAGAAGGCAUGCCAUAAGACAUGAGGAUCACCCAUGUAGUUAAGAUGGCA
[3]
  apparent Kd: 5.71 nM
[4]
  apparent Kd: 5.75 nM

## UUGUUACAUGAGGAUCACCCAUGUGAGGAUAUGGUUCGGUACUGUCAUGUCGCGUACUCCAGAAGGCACAUGUU
[1]
  apparent Kd: 97.1 nM
[2]
  apparent Kd: 303 nM

## AAUCGAUGAUCAGGAUAUGUGGAGCCUCUAAGCGAUGAGGCGUACAUGAGGAUCACCCAUGUGACACAGAAGGGAUACAUGCGG
[3]
  apparent Kd: 60.7 nM
[4]
  apparent Kd: 8.43 nM

## UUAAAUCGAAACAUGAGGAUCACCCAUGUGUUGUAAUUAAUAUAGGAUAUGUAUAUACUUUUAUAAUAGAAGGAUGAUAAUACU
[3]
  apparent Kd: 15.4 nM
[4]
  apparent Kd: 11.1 nM

## AUACAUGAGGAUCACCCAUGUAAUUAAUUAACUUGUAAGAUCAAGGAUAUCAGCUCGAAUAGAGCUGAGAAGGUGAUCACAUGU
[3]
  apparent Kd: 179 nM
[4]
  apparent Kd: 220 nM

## AAAAAGGCAGGAUAUACAAAAAAAAAAAAAAAAAAGGAGGGACAUGAGGAUCACCCAUGUAGAAGGGCCAAAAA
[1]
  apparent Kd: 66.5 nM
[2]
  apparent Kd: 134 nM

## CGCGAAAACAUAGGAUAUUGUUACAUGAGGAUCACCCAUGUCAACCAUGUAGCUCGAAUUGUUGUCAAGAAGGAUGAGGUCGCG
[3]
  apparent Kd: 18.4 nM
[4]
  apparent Kd: 22 nM

## GUAGCUAUCGGAGGAUAUCCAUACCGGAAACGGACAUGAGGAUCACCCAUGUGGCGAAAGCCUUGGGAGAAGGCCGAUAGCUAC
[3]
  apparent Kd: 5.06 nM
[4]
  apparent Kd: 3.36 nM

## AAAACAUGAGGAUCACCCAUGUAAAGAUCGGUUAAUAGAAGUGAGGAUAUGCUUAAUAUAAGGUAGCAGAAGGCACUGGGUACA
[3]
  apparent Kd: 23.3 nM
[4]
  apparent Kd: 25.7 nM

## GGUGGACAUGAGGAUCACCCAUGUGAGGAUAUCGGCUAUCUUCUCGCUGUCGGUUGCUCGAGAAGGCACAUUGU
[1]
  apparent Kd: 70.6 nM
[2]
  apparent Kd: 86.7 nM

## ACCUCGUACACAGGAUAUGAUUACUUGCAGCCUGCGUUGACAUGAGGAUCACCCAUGUGGACUGAUCAGAAGGGUGAACGGAAG
[4]
  apparent Kd: 112 nM

## AUUAAUUAAUUAAUACAUGAGGAUCACCCAUGUAAUAAGAUCAAGGAUAUCAGCUCGAAUAGAGCUGAGAAGGUGAUCACAUGU
[3]
  apparent Kd: 555 nM
[4]
  apparent Kd: 226 nM

## GUUAGACAUGAGGAUCACCCAUGUGAGGAUAUGAUGCGAAUAAAGAAUGAAGUAAGCAUCAGAAGGCACAUAUG
[1]
  apparent Kd: 267 nM
[2]
  apparent Kd: 381 nM

## UAAAUCUAGUAAGGAUAUACACGAGAUUCAAGUGUAGAAGGUACUUACAUGAGGAUCACCCAUGUAUACAUGGAUAAUAGAUAU
[3]
  apparent Kd: 234 nM
[4]
  apparent Kd: 109 nM

## CAGCACAUGAGGAUCACCCAUGUGCAUCCAUCAUGUGCCGUGCAGGAUAUAGACCGCCGUCCAGUCUAGAAGGGCACCGAUGAC
[1]
  apparent Kd: 159 nM
[2]
  apparent Kd: 75.1 nM

## UUAAUUAUACAAGGAUAUCUAUUGUAGUUUCGACUUACAUGAGGAUCACCCAUGUUAAUAUGUUUAGAGAAGGUGUAUUUUCUG
[3]
  apparent Kd: 51 nM
[4]
  apparent Kd: 49.5 nM

## CUCCGUGGCGAGAAGGACGGAAUUUAAGGUUCUGUAGGAUAUCGAAACAUGAGGAUCACCCAUGUAUUGAUCGGGUGCAGUGUG
[1]
  apparent Kd: 26.9 nM
[2]
  apparent Kd: 32.2 nM

## GUAGCUUAUGAGAAGGCGAUCAUGAAACAUGAUCGAGGAUAUCAUGUAAACAUGAGGAUCACCCAUGUAUGGGUAUUAUGCUAC
[3]
  apparent Kd: 313 nM
[4]
  apparent Kd: 42.9 nM

## UUGUUAUAUGUAGGAUAUGCAUAUUAUUAUUAUGCAGAAGGACAUGAGGAUCACCCAUGUAUAUUAUUGUUAUAUGUUAUAUAU
[1]
  apparent Kd: 23 nM
[2]
  apparent Kd: 25.4 nM

## CUUUUAUAAUAGAAGGUAGACUUUAAGUGGAUCACCCAUGUGUAGGUACUAAGGAUAUGUAGUUACAUGAGGAUCACCCAUGUU
[3]
  apparent Kd: 172 nM
[4]
  apparent Kd: 143 nM

## GCAAAGCCUGACAUGAGGAUCACCCAUGUUAGAUUGUUAUGUCAGGAUAUUGUCUAGACCCUAGACAAGAAGGGAUGCUUUGCU
[3]
  apparent Kd: 371 nM
[4]
  apparent Kd: 26.9 nM

## UUAUGCUGAGAGAAGGUUCAAACUACAUAUUGCGCACAUGAGGAUCACCCAUGUUGGUGAAUAAGAAAGGAUAUUUUACUGUAU
[1]
  apparent Kd: 63.2 nM
[2]
  apparent Kd: 43.1 nM

## GUCAGCUCGUGAGGAUAUACAUGUGCUGGAUACAGCACUAUUAUGUUCACAUGAGGAUCACCCAUGUAGAAGGCACGAGCUGAU
[1]
  apparent Kd: 16.2 nM
[2]
  apparent Kd: 21.7 nM

## AACGCGUCAGGAUAUGCCAUAAAUUACCUAGUACGACCAUAGCAGAAGGGACAUGAGGAUCACCCAUGUAAAUA
[1]
  apparent Kd: 40.5 nM
[2]
  apparent Kd: 28.3 nM

## UGUGAGUUGAUGUUAGAUAGGAGUACAUGAGGAUCACCCAUGUAGGAUAUUCAAAGACGCAGAUAGAAGAAGGACAUAGGUUUC
[1]
  apparent Kd: 16.1 nM
[2]
  apparent Kd: 14.8 nM

## UUUAUGGGACAGAAGGGCAUUUACAUGAGGAUCACCCAUGUUCAUCAUUGCAGGAUAUGUAUUACAUGAGGAUCACCUAUGUUC
[3]
  apparent Kd: 170 nM
[4]
  apparent Kd: 82.5 nM

## UUCGGCGCAGGAUAUGCGGUUCUGUGUUGAAUCGGCGCGGGACAUGAGGAUCACCCAUGUAGAAGGGUGUUGGG
[1]
  apparent Kd: 361 nM
[2]
  apparent Kd: 287 nM

## AGAAGGCUACAGAAGGGACACACACGGUGGGAGUCAGGAUAUGUAGUGAAAACGUUACAUGAGGAUCACCCAUGUAGACCUUCC
[3]
  apparent Kd: 141 nM
[4]
  apparent Kd: 18.4 nM

## AAUGUUUGAUUCCACUUAUACAUGAGGAUCACCCAUGUUAUCGAGGAUAUGCAUUAGAGUGUUUAGCAGAAGGCGAUGUAAAUG
[1]
  apparent Kd: 7.34 nM
[2]
  apparent Kd: 24.1 nM

## GCCAACUUAUGAGGAUAUGGCACCUUAUUGGUGCCAGAAGGCAUGUCUCUUGACAUGAGGAUCACCCAUGUAUUAUAGUUGGCA
[3]
  apparent Kd: 421 nM
[4]
  apparent Kd: 158 nM

## UCGUGCCGGGUCACGAUUGACCCACAUGAGGAUCACCCAUGUAGAAGGACCAGCGUCGGCCCUUGGUAGGAUAUACAUGAGCUC
[1]
  apparent Kd: 94.8 nM
[2]
  apparent Kd: 114 nM

## CAGCUGAAAGUCAGGAUAUCUAGAGCUGCGGCUCUAGAGAAGGGACAUGAGGAUCACCCAUGUGAUCACAGCUG
[1]
  apparent Kd: 1440 nM
[2]
  apparent Kd: 150 nM

## UGCUACUAGGGAGGAUAUGGGAAGAUACAUGAGGAUCACCCAUGUUUAAGAAUGCCGAGAGGCAACUAGAAGGCCCUAGUACCU
[3]
  apparent Kd: 401 nM
[4]
  apparent Kd: 22.1 nM

## UCCUUAAACACAGGAUAUCCUGCCGUACAUGAGGAUCACCCAUGUCCGGUCGGAGAAGGGUGGCGAAGGUAUGUGCGAAUUAAG
[3]
  apparent Kd: 8.23 nM
[4]
  apparent Kd: 5.41 nM

## GCCCGCGCUAAGGAUAUCAGGGUUAAAAUAGUAUGAGAAGGUAGCACAUGAGGAUCACCCAUGUGUCCCUUAUG
[1]
  apparent Kd: 16.5 nM
[2]
  apparent Kd: 17.3 nM

## GCCGAAAGUGUGAGGAUAUACCUAUGGAAACAUAGGUAGAAGGCACAUGAGGAUCACCCAUGUUCCUCAUCGGC
[1]
  apparent Kd: 123 nM
[2]
  apparent Kd: 623 nM

## UUAAUGUGAGGAUAUCAAGAGAGAAAGAGUAAUGGUAAAUAUGAGAAGGCACAUGAGGAUCACCCAUGUUCUUC
[1]
  apparent Kd: 15.9 nM
[2]
  apparent Kd: 15.5 nM

## CUUUAGUGAGGAUAUCUGGCUUCGAUCGUGAGAUCGAGGCUAGAGAAGGCACAUGAGGAUCACCCAUGUUCCUC
[1]
  apparent Kd: 40.1 nM
[2]
  apparent Kd: 439 nM

## UGUGUGAGACAGGAUAUGCCGGUUGUAUUGCUGGUAGAAGGGUCUACAUGAGGAUCACCCAUGUGGCCGGUUGG
[1]
  apparent Kd: 18.6 nM
[2]
  apparent Kd: 23.2 nM

## UGUCGGAGCAGAGGAUAUUACAUGAGGAUCACCCAUGUAUGAACCAAUAGAUGGAAACAGCAAUGUAAGAAGGCUGCUCCGACA
[1]
  apparent Kd: 95.9 nM
[2]
  apparent Kd: 346 nM

## GGAAAGCAAGGAUAUACAAACAAACAAACAAACAAAAGGGAACAUGAGGAUCACCCAUGUAGAAGGUGCAAACA
[1]
  apparent Kd: 41.7 nM
[2]
  apparent Kd: 37.5 nM

## GUUUCGUGAGGAUAUGUGGCUUCGAUCGUGCGAUCGAGGCUACAGAAGGCACAUGAGGAUCACCCAUGUUCCUC
[1]
  apparent Kd: 45.2 nM
[2]
  apparent Kd: 612 nM

## AUCAACCAGGCAGGAUAUCAAUGUGGCCUCAUCGUACACCCUCGCAACAUGAGGAUCACCCAUGUUGAGAAGGGCCAAUUAAGA
[1]
  apparent Kd: 10.1 nM
[2]
  apparent Kd: 6.02 nM

## AUAUUGUGAGGAUAUCCAAUAUAUGACAUGAGGAUCACCCAUGUUUCCACUCGUACCUCCGGAGAAGGCACUUAAA
[1]
  apparent Kd: 20.5 nM
[2]
  apparent Kd: 23.2 nM

## AAAUAGUCAGGAUAUACAUGAGGAUCACCCAUGUAAACUUUUAGUUUAAUUUGAAUGUGUAGAAGGGACAUUAA
[1]
  apparent Kd: 28.1 nM
[2]
  apparent Kd: 33 nM

## CCCUCGUAGUAGAAGGGCGGCCGAAAUCUGCACGCAGGAUAUACAUGAGGAUCACCCAUGUACUGAGCUGAAGAGCACUUGGAA
[1]
  apparent Kd: 15.1 nM
[2]
  apparent Kd: 14.5 nM

## UUAAUUAAUUAAUUCCAGUUUACAUGAGGAUCACCCAUGUAUAAGGAUAUGCAGUGGAAUACACUGCAGAAGGUAUACAUCUGG
[1]
  apparent Kd: 18.4 nM
[2]
  apparent Kd: 35.8 nM

## GCAUUUGAAGGAUAUGUCUUCGGAAACAUGAGGAUCACCCAUGUAAUACUCAUAUCACGGACAGAAGGUCAGGGUC
[1]
  apparent Kd: 35.1 nM
[2]
  apparent Kd: 40.9 nM

## CUUUUGUGAGGAUAUCAGUAGUAAAUAAAUAUAAUUACUACUGAGAAGGCACAUGAGGAUCACCCAUGUUCCUC
[1]
  apparent Kd: 39.7 nM
[2]
  apparent Kd: 274 nM

## UGUGUGUGGCAGGAUAUGCCGGUCGUUGGUCGGGUAGAAGGGUCUACAUGAGGAUCACCCAUGUGGCCGGUUGG
[1]
  apparent Kd: 46.8 nM
[2]
  apparent Kd: 44 nM

## AAAUACGGUCAAGGAUAUGUAUAAAAGAUAAGAAAACAUGAGGAUCACCCAUGUAUAUGGUGGGAACAGAAGGUGAAUAAGUAA
[1]
  apparent Kd: 182 nM
[2]
  apparent Kd: 142 nM

## UUAAAUCAUGUAGGAUAUGCAUGGCGAAGCUACGCAGAAGGACAUGAGGAUCACCCAUGUUCAAGCUACCGAGUUCGGUGGCAA
[1]
  apparent Kd: 23.3 nM
[2]
  apparent Kd: 148 nM
